An excerpt weighted towards active compounds, which were near 1.6% of everything screened.
Hep lipid drop – modulators of hepatic lipid droplet formation. AML12 mouse hepatocytes, oleate lipid droplets, BODIPY imaging. 240,000 tested, 0.4% active. AID 1656. inhibition, % at 6.5 µM;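 active = lipid droplet intensity inhibited by at least 50%, with more than 500 cells counted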
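Test system: AML12 mouse liver cells; schedule: overnight exposure; technique: high-content imaging of BODIPY-stained droplets and DAPI nuclei; read-out: % inhibition of corrected integrated BODIPY droplet signal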
TLR4-MyD88 BLA – blocks binding of human TLR4 to MyD88; O00206+Q99836; HeLa CL3-4 TLR4/MyD88 BLA complementation, FRET ratio; inhibition, % at 8.4 µM; 200,000 tested, 0.18% active; in the data active = inhibition above about 25%
SR-BI uptake up – SR-BI HDL lipid transfer activation | activation, % at 12.5 µM | CHO ldlA[mSR-BI] cells, DiI-HDL uptake fluorescence, 3 h; 100 = double the neutral-control signal | 320,000 tested, 0.096% active | AID 504775;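 active = mean replicate activation of at least 60% and every replicate at or above 60%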
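Test system: SR-BI-overexpressing, LDLR-lacking CHO cells. Measured by: DiI fluorescence, bottom read. Medium: Ham's F12 with 0.5% BSA, HEPES 25 mM, pH 7.4. Timing: 3 h uptake period with compound, 37 °C.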
TLR9-MyD88 inh – blocks human TLR9 binding to MyD88. 340,000 tested, 0.21% active. inhibition, % at 4.98 µM. Q9NR96+Q99836. CHO BLA complementation TLR9-MyD88, CCF4 FRET ratio. AID 504734;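 active = inhibition above the mean over all tested compounds plus 3 SD, cut at about 21% in these data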
NOD2 RIPK2 PPI – blocks binding of human NOD2 to RIPK2; O43353; CHO BLA complementation NOD2-RIPK2, CCF4 ratio; inhibition, % at 4.98 µM; 360,000 tested, 0.38% active; AID 624267; in the data active = inhibition above about 21%
Target sequence (O43353 whole entry, looked up): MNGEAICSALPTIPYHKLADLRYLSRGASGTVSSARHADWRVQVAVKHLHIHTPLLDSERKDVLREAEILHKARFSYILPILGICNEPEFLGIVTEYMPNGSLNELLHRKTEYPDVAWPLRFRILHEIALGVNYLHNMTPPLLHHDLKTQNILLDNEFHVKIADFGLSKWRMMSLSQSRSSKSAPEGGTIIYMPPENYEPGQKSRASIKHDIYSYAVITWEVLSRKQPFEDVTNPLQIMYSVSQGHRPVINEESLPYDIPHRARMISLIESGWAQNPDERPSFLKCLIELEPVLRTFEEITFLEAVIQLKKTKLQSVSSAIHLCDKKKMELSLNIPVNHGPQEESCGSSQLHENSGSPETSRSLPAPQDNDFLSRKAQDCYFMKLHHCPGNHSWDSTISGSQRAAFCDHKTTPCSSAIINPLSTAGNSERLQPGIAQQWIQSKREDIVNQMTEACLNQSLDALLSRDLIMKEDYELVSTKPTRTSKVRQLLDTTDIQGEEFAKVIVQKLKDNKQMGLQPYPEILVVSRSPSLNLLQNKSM
SR-BI DiI inh – mouse SR-BI HDL lipid transfer inhibition; Q61009; ldlA[mSR-BI] CHO cells, DiI-HDL uptake fluorescence, 3 h; 320,000 tested, 0.96% active; inhibition, % at 12.5 µM;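 active = mean replicate inhibition of at least 70% and a set share of replicates each scoring 70 or more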
NOD2-RIPK2 conf – NOD2-RIPK2 interaction inhibition confirmed; shares compounds with NOD2 RIPK2 PPI; CHO cells, NOD2-RIPK2 BLA complementation, CCF4 FRET; inhibition, % at 4.98 µM; 1,200 tested, 70% active;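 active = mean inhibition across replicates above a set limit taken from the earlier primary screen, cut at about 21% in these data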
BLA counter – NOD2-RIPK2 counterscreen BLA reporter activity; shares compounds with NOD2 RIPK2 PPI; CHO BLA reporter, CCF4 FRET ratio; inhibition, % at 4.98 µM; 1,200 tested, 57% active;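 active = mean inhibition above the low-control mean inhibition plus three low-control SD, cut at about 11% in these data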
Numbers stand for hits; n = inactive; u = inconclusive; x = no result shown.

SMILES | Hep lipid drop | TLR4-MyD88 BLA | SR-BI uptake up | TLR9-MyD88 inh | NOD2 RIPK2 PPI | SR-BI DiI inh | NOD2-RIPK2 conf | BLA counter
COc1ccc(C(C(=O)NCc2ccccc2)n2c(=O)c(-c3cc4ccccc4[nH]3)nc3ccccc32)cc1 (stereo unspecified) | x | x | x | x | 44 | x | 40 | 64
CC(C)C[C@@H]1COc2cc(N(C)CCO)ccc2S(=O)(=O)N1 | x | x | x | x | n | x | x | x
O=C(C[n+]1ccccc1)c1ccc(NC(=O)c2ccccc2)cc1 | n | n | n | n | 35.2 | n | n | n
O=P(CCCCCCCCCP(=O)(c1ccccc1)c1ccccc1)(c1ccccc1)c1ccccc1 | n | n | n | n | 21.7 | n | n | n
CC(C)(C)NC(=O)C(c1ccncc1)n1c(=O)c(-c2cc3ccccc3[nH]2)nc2ccccc21 (stereo unspecified) | x | x | x | x | 49 | x | 48 | 68
COc1ccc(C(C(=O)NC(C)(C)C)n2c(=O)c(-c3cc4ccccc4[nH]3)nc3ccccc32)cc1 (stereo unspecified) | x | x | x | x | 41 | x | 40 | 64
Nc1ccc2nc3c(=O)n(CCc4ccccc4)c(=O)[nH]c3nc2c1 | n | x | x | x | 37.5 | x | 36.1 | 35.1
CC(C)(C)NC(=O)C(c1cc2ccccc2o1)n1c(=O)c(-c2cc3ccccc3[nH]2)nc2ccccc21 (stereo unspecified) | x | x | x | x | 50 | x | 46 | 70
CCC(=O)c1ccc(OCC(=O)NCC2(N3CCCCC3)CCCCC2)cc1 | n | n | n | n | n | n | x | x
CN(C)c1ccc(/C=N/N2C(=N)N(c3ccccc3)C(=S)C2=Nc2ccccc2)cc1 | x | n | x | x | x | x | x | x
O=C(Nc1ccccc1-c1nnn(CC(=O)N2CCc3ccccc3C2)n1)C1CCC1 | n | n | n | n | n | n | x | x
Cc1ccc(-c2nnn(CC(=O)Nc3ccccc3N3CCOCC3)n2)cc1 | x | n | n | n | 21 | n | n | n
CC(C)C[C@@H](CNCC(=O)[C@H](C)NC(=O)c1[nH]cnc1C(=O)N[C@@H](C)CN)NC(=O)c1nc[nH]c1C(=O)N[C@@H](CC(=O)O)C(=O)O | x | x | x | n | n | x | x | x
COc1cc(NCCCn2cnc3c(OC)ncnc32)cc(OC)c1OC | x | x | x | n | n | x | x | x
CCC1(c2ccc(F)cc2)NC(=O)N(CC(=O)Nc2cccc(S(=O)(=O)N3CCOCC3)c2)C1=O (stereo unspecified) | x | x | n | n | n | n | x | x
Cc1cc2c(cc1C)-n1nnnc1C(N1CCN(c3ccccc3F)CC1)C(=O)N2 (stereo unspecified) | x | x | x | x | n | x | x | x
Cc1csc(-c2nc3ccccc3n2C(C(=O)NC(C)(C)C)c2cc3ccccc3o2)c1 (stereo unspecified) | x | x | x | x | n | x | x | x
O=C(/C=C1\C(=O)Nc2ccccc21)/C=C1\C(=O)Nc2ccccc21 | n | x | n | n | 25 | n | 74 | 16
Cc1cc(OCC(=O)OCC(=O)NCc2cccs2)ccc1Cl | x | x | n | n | n | n | x | x
CN(Cc1ccsc1)C(=O)Cn1cc(Br)ccc1=O | n | x | n | n | n | n | x | x
O=c1oc2cc(O)ccc2cc1-c1ccccc1 | n | x | n | n | 22.5 | n | 28.0 | 40.4
CCOc1ccc(/C=C/C(=O)N(CC)CC(=O)Nc2ccc3c(c2)OCCO3)cc1OC | x | x | n | n | n | u | x | x
COc1cc(/C=C2/C(=N)N3OC(C)=CC3=NC2=O)ccc1OCCOc1ccc(C)cc1 | x | n | n | n | n | n | x | x
Oc1ccccc1-c1nc(/C=C/c2ccccc2)nn1-c1ccccc1 | n | n | n | n | n | n | x | x
O=C1Nc2ccccc2/C1=C\C(=O)c1ccccc1 | n | x | n | n | 30 | n | 29 | n
SMILES | Hep lipid drop | TLR4-MyD88 BLA | SR-BI uptake up | TLR9-MyD88 inh | NOD2 RIPK2 PPI | SR-BI DiI inh | NOD2-RIPK2 conf | BLA counter
O=C(Cc1csc(Nc2nc(=S)[nH]c3ccccc23)n1)NCCCN1CCN(c2ccccc2F)CC1 | n | n | n | n | 47 | n | 46 | 54
Cn1c(=O)c2cc(NC(=S)NC3CC3)ccc2n1C/C=C/c1ccccc1 | x | x | x | x | n | x | x | x
S=C(NCc1cccnc1)Nc1ccc(Oc2ccc(Cl)cc2)cc1 | n | x | n | n | n | n | x | x
CCOC(=O)C1(CCCc2ccccc2)CCN(C(=O)c2ccoc2)CC1 | n | n | n | n | 44.6 | n | n | n
O=C(NCc1ccccc1)C(c1ccncc1)n1c(=O)c(-c2cc3ccccc3[nH]2)nc2ccccc21 (stereo unspecified) | x | x | x | x | 54 | x | 51 | 67
CCN(CC)CCN1C(=O)/C(=C\c2ccc(Cl)c([N+](=O)[O-])c2)SC1=Nc1ccc(OC)cc1 | n | x | x | n | 72.2 | x | 54.4 | n
Cc1c(C(=O)N2CCCC2)oc2c1-c1[nH]ncc1CC2 | n | n | n | n | 20.9 | n | n | n
CC(C)(C)CC(C)(C)NC(=S)Nc1ccc2nc(-c3ccccn3)c(-c3ccccn3)nc2c1 | x | n | n | n | 32 | n | n | n
COc1ncc(-c2ccc(N3C(c4ccc([N+](=O)[O-])cc4)=Cc4ccccc4C3CC(C)=O)cc2)cn1 (stereo unspecified) | x | x | x | x | 34 | x | n | 18
CC(c1ccccc1)n1c(CCCO)nc2ccccc21 (stereo unspecified) | n | x | n | n | 23.9 | n | n | n
Cc1ccc(NC(=O)CN(C)C(=O)CSc2nc3ccccc3c(=O)n2Cc2ccco2)cc1 | x | n | n | n | 21 | n | n | 16
O=C(Cn1nnc(-c2ccccc2)n1)Nc1ccccc1N1CCOCC1 | n | n | n | n | n | n | x | x
CN(C(=O)c1cc(COc2ccc(F)cc2Cl)on1)C1CCOC1 (stereo unspecified) | x | x | x | n | n | x | x | x
COc1cc(NC(=O)Cn2c(C)cc3ccccc3c2=O)cc(OC)c1OC | x | n | n | n | 32 | n | n | n
COC(=O)c1c(NC(NC(=O)C(C)C)C(Cl)(Cl)Cl)sc2c1CCC2 (stereo unspecified) | n | n | n | n | n | n | x | x
CCN1C(=O)/C(=c2\o/c(=C3\C=Cc4ccccc4N3CC)c(=O)n2CC)SC1=S | x | n | n | n | n | n | x | x
O=C(COC(=O)c1ccccc1C(=O)c1ccc(Cl)c([N+](=O)[O-])c1)NC1CC1 | n | n | n | n | 49.0 | n | 56.1 | n
CC1(C(=O)Nc2cnc3ccccc3c2)CCN1C(=O)C/C=C/c1ccccc1 (stereo unspecified) | x | x | x | x | n | x | x | x
Cc1ccc(N2C(=O)N3[C@H](c4ccc(Br)cc4)[C@@H]4C(=O)N(C(C)(C)C)C(=O)[C@@H]4[C@]3(C)C2=O)cc1 | n | x | n | n | n | n | x | x
S=c1[nH]c2cc3ccccc3cc2[nH]1 | n | x | x | n | n | x | x | x
CCOC(=O)c1c(-c2ccc(C)o2)csc1NC(=O)CN1CCCCC1 | n | n | n | n | n | n | x | x

Screening data from PubChem BioAssay.
